# Measured values: ChEMBL document CHEMBL4152207, “Discovery of potent and selective BRD4 inhibitors capable of blocking TLR3-induced acute airway inflammation” (Eur J Med Chem, 2018)
# Active and inactive are the calls of the source. The calls are words filed in the database; no cut-off is given here.
# Columns and labels:
# Mus musculus [1] = test: Anti-inflammatory activity in poly(I:C)-induced airway inflammation C57BL/6 mouse model assessed as reduction in mCIG5 expression in lung at 10 mg/kg, ip administered 1 day prior to poly(I:C) stimulation and redosed on day 2 followed by poly(I:C) stimulation; format: functional, organism-based
# Method in brief: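 Male C57BL/6J mice, 12 weeks old, were given 10 mg/kg i.p. one day before stimulation. The next day they got a second dose, immediately followed by intranasal poly(I:C) (300 μg in 50 μL PBS) or PBS alone. Compound was taken up in DMSO and diluted in 10% hydroxypropyl β-cyclodextrin in PBS. Mice were euthanized one day later and lung tissue was collected for cytokine expression.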
# Mus musculus [2] = test: Toxicity in mouse assessed as effect on nuetrophils level at 1 to 50 mg/kg, ip dosed daily for 1 month; format: organism-based; conditions: in vivo
# Mus musculus [3] = test: Toxicity in mouse assessed as effect on platelet level at 1 to 50 mg/kg, ip dosed daily for 1 month; format: organism-based; conditions: in vivo
# [4] = molecular target: Prostaglandin G/H synthase 1 (Homo sapiens) (UniProt P23219); test: Inhibition of human recombinant COX1 using arachidonic acid as substrate after 3 mins by fluorimetric analysis; set-up: scale not given: the % may be the effect or the level left
# Sequence of Prostaglandin G/H synthase 1 (Homo sapiens) (P23219 whole entry): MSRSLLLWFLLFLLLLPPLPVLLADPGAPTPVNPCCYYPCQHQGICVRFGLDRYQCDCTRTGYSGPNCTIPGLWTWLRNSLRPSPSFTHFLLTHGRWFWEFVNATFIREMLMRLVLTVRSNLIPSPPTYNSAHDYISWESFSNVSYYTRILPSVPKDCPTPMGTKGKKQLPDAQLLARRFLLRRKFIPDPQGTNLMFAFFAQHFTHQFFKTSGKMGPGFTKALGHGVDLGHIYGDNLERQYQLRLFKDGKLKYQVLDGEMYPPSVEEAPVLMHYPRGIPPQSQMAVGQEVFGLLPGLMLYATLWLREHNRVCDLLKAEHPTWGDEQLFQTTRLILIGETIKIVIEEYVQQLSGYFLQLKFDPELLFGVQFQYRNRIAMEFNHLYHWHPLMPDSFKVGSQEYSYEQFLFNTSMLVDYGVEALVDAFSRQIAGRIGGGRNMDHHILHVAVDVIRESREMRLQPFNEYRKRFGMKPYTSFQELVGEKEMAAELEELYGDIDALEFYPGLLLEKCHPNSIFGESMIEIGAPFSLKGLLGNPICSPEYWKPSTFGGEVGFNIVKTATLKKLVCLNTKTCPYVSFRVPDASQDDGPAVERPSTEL
smiles,measurement,setting,value
Cc1cc(/N=N/c2ccc(S(=O)(=O)NC3CCCC3)cc2)c(N)cc1O,Activity,Mus musculus [1],Active
same,Activity,Mus musculus [2],Non-Toxic
same,Activity,Mus musculus [3],Non-Toxic
same,Activity,[4],28.2 to 41.6%
